An excerpt weighted towards active compounds, which were near 2.2% of everything screened.
MCL1-BIM inh = disrupts human MCL1 binding to BIM-BH3 peptide; Q07820; GST-MCL1 / FITC-Bim-BH3 fluorescence polarization; inhibition, % at 10.9 µM; 320,000 compounds, 0.68% hits; AID 2057;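 active = inhibition above the mean inhibition of all tested compounds plus 3 SD, set per campaign, cut at about 40% in these data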;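 note: 0% = DMSO wells and 100% = unlabeled Bim-BH3 peptide control; higher means more loss of mP so more displacement of Bim peptide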
Target sequence (Q07820 whole entry, looked up): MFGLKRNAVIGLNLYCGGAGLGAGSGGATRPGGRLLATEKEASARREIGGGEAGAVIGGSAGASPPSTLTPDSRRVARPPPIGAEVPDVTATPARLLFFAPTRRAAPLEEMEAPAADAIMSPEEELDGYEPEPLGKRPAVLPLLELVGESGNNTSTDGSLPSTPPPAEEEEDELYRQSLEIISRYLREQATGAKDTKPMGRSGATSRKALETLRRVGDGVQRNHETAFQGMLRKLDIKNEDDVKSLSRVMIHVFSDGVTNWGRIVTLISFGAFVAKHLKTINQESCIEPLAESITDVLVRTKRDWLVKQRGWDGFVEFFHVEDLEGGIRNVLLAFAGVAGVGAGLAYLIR
Mcl1-Noxa inh = disrupts binding of human Mcl-1 to Noxa peptide | Q07820 | TR-FRET Mcl-1/Noxa peptide binding, 2 h | inhibition, % at 21.7 µM | 220,000 compounds, 1.5% hits;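 active = compounds that cut the protein-peptide binding signal by more than 50% relative to plate controls in a single-dose test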;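 note: His-tagged Mcl-1 with rhodamine Noxa BH3 peptide and terbium anti-His antibody; 0% = Mcl-1 plus Noxa peptide wells and 100% = peptide-only wells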
Mcl1 Bid PPI = Mcl-1/Bid interaction inhibition; Q07820; 220,000 compounds, 0.97% hits; TR-FRET Mcl-1/Bid-Dy647 peptide binding, 1536-well; inhibition, % at 21.7 µM; AID 1021;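 active = compounds that cut the binding signal by more than half at the single screening dose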;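 note: His-tagged Mcl-1 with europium anti-His antibody binding Bid BH3 peptide; 0% = Mcl-1 plus peptide wells and 100% = peptide-only wells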
RBBP9 inh = inhibitors of human serine hydrolase RBBP9; recombinant RBBP9, FP-Rh probe fluorescence polarization; inhibition, % at 7.94 µM; 220,000 compounds, 0.2% hits; O75884;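 active = inhibition above the campaign mean of all tested compounds plus 3 SD, cut at about 14% in these data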;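 note: plate controls were DMSO wells with RBBP9 for no effect and wells lacking RBBP9 protein for full effect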
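Controls: DMSO-treated enzyme wells and wells lacking RBBP9 | Material: RBBP9 protein | Technique: Fluorescence polarization | Replication: Single well per compound, no replicates | Buffer or medium: Tris-NaCl-Pluronic buffer, pH 8.0 | Timing: 30 min compound preincubation, 45 min probe labeling, 25 °C | Read-out basis: Percent inhibition from mP, scaled between DMSO and no-protein wells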
EBV gp42 inh = EBV gp42 inhibition. Q1HVG2. Fluorescence polarization binding assay, mP read-out. inhibition, % (tested at 21.74 µM). 220,000 compounds, 0.42% hits; in the data active = inhibition above about 50%
Target sequence (Q1HVG2 whole entry, looked up): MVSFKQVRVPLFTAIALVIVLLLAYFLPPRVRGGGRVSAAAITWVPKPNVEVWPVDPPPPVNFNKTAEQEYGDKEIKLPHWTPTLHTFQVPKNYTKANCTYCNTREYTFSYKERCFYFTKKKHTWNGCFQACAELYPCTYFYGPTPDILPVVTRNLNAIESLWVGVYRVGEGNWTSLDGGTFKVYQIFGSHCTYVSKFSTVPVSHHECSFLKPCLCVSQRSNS
Bim-Mcl-1 = disrupts Bim peptide binding to human Mcl-1; Bead-based flow cytometry, Bim peptide-Mcl-1 binding; inhibition, % at 10 µM; 190,000 compounds, 0.1% hits; AID 1009; in the data active = inhibition above about 40%;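 note: 0% = no compound tracer wells and 100% = peptide blocker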
An asterisk follows results filed as active; x = no result shown.

SMILES	MCL1-BIM inh	Mcl1-Noxa inh	Mcl1 Bid PPI	RBBP9 inh	EBV gp42 inh	Bim-Mcl-1
O=C(N=Nc1c(O)n(Cc2ccccc2)c2ccccc12)c1cc2ccccc2cc1O	24.0	85.1*	56.1*	-3.6	3.7	4.0
Cc1cc(Cl)ccc1NC(=S)N1CCN(Cc2ccc3c(c2)OCO3)CC1	2.8	17.4	-26.5	-9.8	7.9	-2.0
CCOC(=O)c1cnc2ccc(OCC)cc2c1N(C)Cc1ccccc1	-4.6	17.6	-2.5	5.0	-13.0	-5.0
O=C(N/N=C/c1ccco1)c1cccc(N2Cc3ccccc3C2)c1	20.5	75.2*	-7.1	-3.4	9.5	0.0
O=C(Cc1cccc(NC(=O)C2CCCN(C(=O)CCc3ccccc3)C2)c1)Nc1cccc(C(=O)N2CCCC2)c1 (configuration not stated)	-0.8	x	x	x	x	x
c1ccc(-c2cc(-c3nnc4n3N=C(c3ccc5ccccc5c3)CS4)[nH]n2)cc1	1.5	30.8	57.6*	-17.7	-35.3	0.0
COc1ccc(-c2ccc(/C=C3/C(=N)N4C(C)=CSC4=NC3=O)o2)c([N+](=O)[O-])c1	8.5	59.1*	17.1	-10.3	-9.3	-1.0
Cc1nnc(NC(=O)COc2ccc3c(C)cc(=O)oc3c2)s1	23.1	79.1*	-32.6	-5.0	50.7*	-2.0
Cc1ccc(-c2csc(NC(=O)c3ccccc3F)c2C(=O)O)cc1	4.0	x	x	x	x	x
Cc1cccc(S(=O)(=O)c2c(N)n(Cc3ccco3)c3nc4ccccc4nc23)c1	16.8	19.6	-0.1	-5.4	3.7	2.0
C=C(C)C(=O)Nc1cccc(C2=NOC3(C2)C[C@@H](C(N)=O)N(C(=O)/C=C/CC)C3)c1 (some centres not stated)	-22.8	2.5	-154.6	x	0.3	x
CCOC(=O)c1c(C)[nH]c(C)c1C(=O)COC(=O)c1ccc(Cl)c(S(=O)(=O)NCc2ccccc2)c1	-16.3	-1.7	-8.5	-7.1	-37.8	0.0
Cc1cc(NS(=O)(=O)c2ccc(NC(=O)c3cc4c(=O)n5ccccc5nc4s3)cc2)nc(C)n1	x	14.6	-25.2	-7.2	14.0	4.0
Clc1ccc(-c2ncc3ccccn23)cc1	1.8	14.0	-7.4	-7.5	-25.2	-1.0
COc1ccc(NC(=O)CN2C(=O)/C(=C3\SC(=S)N(CCC(=O)O)C3=O)c3ccccc32)cc1	25.7	x	x	x	x	x
CN(c1cccc(NC(=O)c2ccccc2N(C)S(C)(=O)=O)c1)S(C)(=O)=O	-0.3	15.9	67.8*	-4.6	20.1	-7.0
O=C(OCc1ccc(Br)cc1F)c1cc2ccccc2oc1=O	-10.2	x	x	x	x	x
CCCOc1ccc(-c2nn(-c3ccccc3)cc2/C=C2\SC(N)=NC2=O)cc1C	-0.5	15.7	-31.8	-11.5	-73.1	-1.0
COc1ccc(CCNC(=O)c2ccc(OC)c(OC)c2)cc1OC	-1.3	x	x	x	x	x
Cc1cc(NC(=O)CSc2ccc3ccccc3c2)no1	13.3	53.0*	30.2	3.9	8.5	0.0
COCCn1cnc2c(c1=O)c1nc3ccccc3nc1n2/N=C/c1ccc(OC)c(OC)c1	12.8	51.0*	-7.5	2.4	-2.9	x
COc1ccc2cc(C3(C)NC(=O)N(CC(=O)NCCC4=CCCCC4)C3=O)ccc2c1 (configuration not stated)	-1.8	9.8	-5.0	2.1	-29.9	4.0
CC(=O)OCCCN1C(=O)c2cccc3cc(Br)cc(c23)C1=O	6.7	x	x	x	x	x
O=C(CN1CCc2ccccc21)NCc1ccc2c(c1)OCO2	-2.0	-0.6	-40.7	2.1	-16.6	-5.0
[2H]c1c([2H])c([2H])c(-c2nc(N3CCCCCC3)sc2C(=O)c2ccccc2)c([2H])c1[2H]	3.0	-7.1	-0.3	2.8	-10.8	3.0
SMILES	MCL1-BIM inh	Mcl1-Noxa inh	Mcl1 Bid PPI	RBBP9 inh	EBV gp42 inh	Bim-Mcl-1
Cc1ccc(N(C)S(=O)(=O)c2cccc(C(=O)NCC(c3cccs3)N3CCOCC3)c2)cc1 (configuration not stated)	2.7	x	x	x	x	x
COCCN1C=C2C(=O)C(C)(OC(=O)CCC(=O)OC)C(=O)C(Br)=C2C=C1c1ccc(OC)cc1 (configuration not stated)	44.1*	x	x	x	x	x
O=C(CN1CCN(c2ccc(O)cc2)CC1)Nc1cc(S(=O)(=O)N2CCCC2)ccc1Cl	21.8	56.9*	-90.9	-4.0	-6.5	-1.0
COCCn1cnc2c(c1=O)c1nc3ccccc3nc1n2/N=C/c1ccco1	10.6	-15.2	-17.6	2.5	-15.6	x
Cc1ccc2nc(N3CC(=O)Nc4ccccc43)nc(-c3ccccc3)c2c1	-4.0	10.0	96.8*	-1.6	-35.7	15.0
Cc1cccc(-c2n[nH]c(=S)n2/N=C/c2cccs2)c1	-10.9	6.2	-7.4	-3.2	-17.0	x
Cc1cc(NC(=O)CN2CCCCCCC2)no1	-8.2	20.9	64.3*	-5.7	-4.8	-4.0
CN(C)CCN(C(=O)c1cccc(Cl)c1)c1nc2c(Cl)cccc2s1	5.1	-4.8	-17.7	2.4	1.5	-2.0
O=c1[nH]c(/C=C/c2ccccc2[N+](=O)[O-])nc2ccccc12	-0.1	3.8	53.5*	-7.0	-18.8	-10.0
C=C(C)C(=O)Nc1cccc(C2=NOC3(C2)C[C@H](C(N)=O)N(C(=O)COc2ccc(Cl)cc2)C3)c1 (some centres not stated)	11.9	68.6*	-128.8	x	5.8	x
Cc1ccc(NS(=O)(=O)c2ccc(C(=O)NNC(=O)c3ccccc3O)cc2)cc1	-0.9	x	x	x	x	x
CC(C)Oc1ccc(C(=O)Nc2ccc(N(C)C)cc2)cc1	6.2	78.2*	-31.6	1.0	-21.8	3.0
COc1ccc(NN=Nc2nc3c([nH]2)c(=O)n(C)c(=O)n3C)cc1	7.1	67.4*	5.5	4.5	-18.0	x
CCCOc1ccc(Cc2nn3c(=O)/c(=C/c4ccco4)sc3nc2=O)cc1	18.3	74.5*	-0.1	5.5	-12.1	-4.0
O=[N+]([O-])c1cc(/C=N/n2c(-c3cccnc3)n[nH]c2=S)ccc1Cl	0.1	69.6*	-24.8	-3.8	-8.9	0.0
Cc1ccc(-c2nn(-c3ccccc3)cc2C(N)=O)o1	-14.1	51.1*	-20.9	-8.4	-6.3	0.0
Cc1ccc(N(C(=O)C(F)(F)F)C(C(=O)NC2CCCCC2)c2cccs2)cc1C (configuration not stated)	2.8	-9.4	66.1*	-3.5	13.1	1.0
O=C(NCc1cccnc1)Nc1ccccc1C(F)(F)F	-4.3	x	x	x	x	x
COc1ccc(S(=O)(=O)NCC2CCCN(C(=O)CCSC)C2)cc1 (configuration not stated)	6.6	x	x	x	x	x
CC1=CC2=NC(=O)/C(=C\c3cccn3CCOc3ccccc3C)C(=N)N2O1	-2.1	4.9	-4.3	-14.1	2.8	-3.0
COC(=O)C1CCN(CC(=O)Nc2ccc(OC)c(Cl)c2)CC1	-0.2	2.0	-9.7	-6.5	-11.3	-28.0
Cc1nc(NC(=O)c2ccccc2)sc1-c1csc(NCc2ccco2)n1	-12.2	60.5*	-11.8	0.2	-7.3	-2.0

Screens (PubChem)
